In ChEMBL document CHEMBL2146365, “Design and synthesis of EGFR dimerization inhibitors and evaluation of their potential in the treatment of psoriasis” (Bioorg Med Chem, 2012):

Experiments:
[1] = Antioxidant activity in bovine brain assessed as inhibition of iron-ascorbate-induced lipid peroxidation by thiobarbituric acid test; type: functional, tissue-based, Bos taurus
Outline: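 Hit compounds were tested for inhibition of lipid peroxidation by the thiobarbituric acid (TBA) assay. Propyl gallate served as the standardizing positive control, tested at 100 µM.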

[2] = biological target: Epidermal growth factor receptor (Homo sapiens) (UniProt P00533); assay: Inhibition of EGFR-mediated ERK2 phosphorylation in HPV-16 transformed human CCD-1106 cells at 116.8 uM after 30 mins by densitometric analysis; type: cell-based
Sequence of Epidermal growth factor receptor (Homo sapiens) (P00533 whole entry): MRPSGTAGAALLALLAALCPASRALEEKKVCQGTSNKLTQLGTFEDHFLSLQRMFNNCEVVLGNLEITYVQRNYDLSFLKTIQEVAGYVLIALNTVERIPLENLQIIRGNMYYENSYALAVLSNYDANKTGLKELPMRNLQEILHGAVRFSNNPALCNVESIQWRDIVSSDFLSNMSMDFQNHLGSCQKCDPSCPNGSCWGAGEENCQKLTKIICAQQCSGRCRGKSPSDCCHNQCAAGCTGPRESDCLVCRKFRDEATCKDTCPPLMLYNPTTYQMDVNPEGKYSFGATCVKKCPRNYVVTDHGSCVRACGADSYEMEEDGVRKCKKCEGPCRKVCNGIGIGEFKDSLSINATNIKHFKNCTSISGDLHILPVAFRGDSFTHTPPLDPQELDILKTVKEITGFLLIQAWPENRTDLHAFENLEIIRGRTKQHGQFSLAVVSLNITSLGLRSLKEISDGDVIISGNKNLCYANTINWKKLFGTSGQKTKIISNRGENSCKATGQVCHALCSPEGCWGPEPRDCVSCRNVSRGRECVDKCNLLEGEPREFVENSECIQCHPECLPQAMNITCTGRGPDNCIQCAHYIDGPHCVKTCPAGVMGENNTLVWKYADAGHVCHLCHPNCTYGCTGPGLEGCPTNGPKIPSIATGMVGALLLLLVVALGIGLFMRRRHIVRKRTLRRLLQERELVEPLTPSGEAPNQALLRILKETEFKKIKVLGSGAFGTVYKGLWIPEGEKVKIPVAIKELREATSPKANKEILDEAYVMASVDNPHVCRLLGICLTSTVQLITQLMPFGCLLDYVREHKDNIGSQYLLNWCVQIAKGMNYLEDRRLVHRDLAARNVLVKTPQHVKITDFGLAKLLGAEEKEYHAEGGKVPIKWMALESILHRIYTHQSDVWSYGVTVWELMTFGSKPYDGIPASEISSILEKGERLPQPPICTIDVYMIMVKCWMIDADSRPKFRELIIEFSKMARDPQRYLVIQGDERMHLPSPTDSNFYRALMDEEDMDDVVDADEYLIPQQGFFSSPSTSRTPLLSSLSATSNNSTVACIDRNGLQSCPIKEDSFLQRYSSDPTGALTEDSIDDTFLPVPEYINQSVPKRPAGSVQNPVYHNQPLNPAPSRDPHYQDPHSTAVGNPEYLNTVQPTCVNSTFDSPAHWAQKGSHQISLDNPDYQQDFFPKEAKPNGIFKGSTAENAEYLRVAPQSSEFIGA
Outline: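 CCD-1106 cells were treated with compound for 30 min at 37 °C, then stimulated with EGF. Lysates were separated by SDS-PAGE, blotted to nitrocellulose and blocked in 3% BSA/NaTT. Blots were probed with p-ERK (E-4) or p-p38 (D-8) antibodies, detected by ECL and quantified by densitometry.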

HaCaT [3] = assay: Growth inhibition of human HaCaT cells after 72 hrs by neutral red uptake assay; type: functional
Outline: (§1)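 Neutral red uptake assay over 72 h. Cells were seeded at 10,000 cells/well and attached overnight, then exposed to eight concentrations with six replicates (DMSO <1%). CCD-1106 were grown in keratinocyte SFM with supplements. HaCaT were grown in DMEM with 10% FBS and 2 mM L-glutamine. NHEK (pooled adult) were grown in keratinocyte growth medium with supplement. Values are means, n = 6, against the untreated control.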

[4] = Growth inhibition of human NHEK cells after 72 hrs by neutral red uptake assay; type: functional; outline: as §1
U-937 = assay: Growth inhibition of human U937 cells after 72 hrs by Cell Titer 96 aqueous one solution assay; type: functional
Outline: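 Cells were grown in RPMI with 10% FBS, 2 mM L-glutamine and penicillin/streptomycin. They were seeded at 10,000 cells/well in round-bottom plates and exposed to compounds for 72 h (eight concentrations, six replicates). Cell Titer 96 AQueous One reagent was then added for 3 h at 37 °C and absorbance was read at 492 nm. Values are means, n = 6.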

HaCaT [5] = assay: Cytotoxicity against human HaCaT cells assessed as cell viability after 6 hrs by MTT assay; type: functional; details: read-out: LD50 (the source's name)
Outline: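 Cells were plated at 10,000/well, attached overnight, and exposed 6 or 24 h to eight drug concentrations with six in-plate replicates (DMSO <1%). MTT (0.5 mg/ml in PBS) was added for 2 h at 37 °C, then dissolved in 90% isopropanol/10% DMSO, and A590 was read. Values were corrected against untreated controls. LD₅₀ is reported as mean ± S.E.M., n = 3.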

HaCaT [6] = assay: Induction of apoptosis in human HaCaT cells assessed as late phase apoptotic/necrotic cells at 111.6 uM after 9 hrs by AnnexinV-FITC/propidium iodide based FACS flow cytometry; type: functional
Outline: (§2)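 HaCaT cells at 10^6 cells/ml were attached overnight and exposed to vehicle, 111.6, 223.2 or 446 µM for 9 h. Cells were then trypsinized, washed in ice-cold PBS and stained with Annexin V-FITC/PI. FACScan analysis used FL1/FL2, 10,000 events per sample, scatter gating, and quadrants set with single-stain controls. Runs were in triplicate and results are means of two experiments.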

HaCaT [7] = assay: Induction of apoptosis in human HaCaT cells assessed as early phase apoptotic cells at 446 uM after 9 hrs by AnnexinV-FITC/propidium iodide based FACS flow cytometry; type: functional; outline: as §2
HaCaT [8] = assay: Induction of apoptosis in human HaCaT cells assessed as early phase apoptotic cells at 223.2 uM after 9 hrs by AnnexinV-FITC/propidium iodide based FACS flow cytometry; type: functional; outline: as §2
HaCaT [9] = assay: Induction of apoptosis in human HaCaT cells assessed as activation of caspase 3/7 after 12 hrs; type: functional, cell-based
Outline: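 HaCaT cells were seeded at 10,000 cells/0.2 ml/well, attached overnight and exposed to compound (56–446 µM) for 12 h. Caspase-3/7 activity was measured with the Apo-ONE homogeneous kit, fluorescence 499/521 nm, in triplicate, with medium-only background wells. MTT viability was run in parallel. Results are means of two experiments, t-test against control.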

HaCaT [10] = assay: Cytotoxicity against human HaCaT cells assessed as LDH release after 24 hrs by CYTOX-96 assay; type: functional; details: read-out: LD50 (the source's name)
Outline: (§3)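 LDH release was read with the CytoTox 96 kit following the kit protocol after 6 or 24 h drug exposure. Cells were seeded at 10,000/well and attached overnight. Eight concentrations were run with six in-plate replicates; DMSO was <1% in all wells, with medium-only blanks. LD₅₀ is reported as mean ± S.E.M., n = 6. CCD-1106 were grown in supplemented keratinocyte SFM; HaCaT in DMEM/10% FBS.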

[11] = Cytotoxicity against HPV-16 transformed human CCD-1106 cells assessed as LDH release after 6 hrs by CYTOX-96 assay; type: functional; details: CCD-1106, 6 h, read-out: LD50 (the source's name); outline: as §3
HaCaT [12] = assay: Induction of apoptosis in human HaCaT cells assessed as viable cells at 446 uM after 12 hrs by MTT assay

CCOc1cc(/C=N\Nc2nc3c(c(=O)n(C)c(=O)n3C)n2Cc2ccccc2)ccc1O
IC50 [1]: 8 µM
inhibition [2]: 33%
GI50 (HaCaT [3]): 22 µM
GI50 [4]: 54 µM
growth inhibition (GI) (U-937): Dose-dependent effect
GI50 (U-937; U-937, 72 h): 46 µM
CC50 (HaCaT [5]): 440 µM
Activity (HaCaT [6]): 6%
Activity (HaCaT [7]): 24%
Activity (HaCaT [8]): 17%
Activity (HaCaT [9]): Dose-dependent effect
CC50 (HaCaT [10]): 446 µM
CC50 [11]: > 446 µM
viability at 446 µM (HaCaT [12]): 62%
